Assay results reported in ChEMBL document CHEMBL1123260 (J Med Chem, 1986).
Values joined by “and” are separate entries in the source; they are usually repeats but may differ in a detail not shown here. Equal values may be shown once.

Tests used:
Canis familiaris [1] = experiment: (§1) Percent change in heart rate (HR) before beta-blockade in anesthetized dogs at 0.11 mg/kg; assay type: functional, Canis lupus familiaris
In short: (§2)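 Anesthetized dogs: 30 min control recording before dosing. Drug dissolved in 0.9% saline or dilute HCl or NaOH (0.1 or 1.0 N), then made to volume with saline. Given iv (0.1 mL/kg over 1 min), cumulative doses at half-log intervals, 10–30 min between doses to reach steady state. One compound per animal. Inotropy taken as change in LV dP/dtmax from preceding baseline. Values are mean ± SEM or the mean of two experiments.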

Canis familiaris [2] = experiment: (§3) Percent change in heart rate (HR) before beta-blockade in anesthetized dogs at 0.01 mg/kg; assay type: functional, Canis lupus familiaris; in short: as §2
Canis familiaris [3] = experiment: (§4) Percent change in mean arterial blood pressure (MABP) before beta-blockade in anesthetized dogs at 0.03 mg/kg; assay type: functional, Canis lupus familiaris; in short: as §2
Canis familiaris [4] = experiment: Percent change in forelimb vascular resistance (FVR) after beta-blockade in anesthetized dogs 0.01 mg/kg; assay type: functional, Canis lupus familiaris
In short: (§5)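 Anesthetized dogs given β-adrenoceptor blockade (nadolol, 1 mg/kg iv) before the test agent. Drug dissolved in saline or dilute HCl/NaOH and given iv as cumulative 1-min doses, 10–30 min apart. Forelimb vascular resistance recorded as percent change from control. Values are mean ± SEM (n = 4-5) or the mean of two determinations, with significance set at p < 0.05.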

Canis familiaris [5] = experiment: (§6) Percent change in mean arterial blood pressure (MABP) before beta-blockade in anesthetized dogs at 0.01 mg/kg; assay type: functional, Canis lupus familiaris; in short: as §2
Canis familiaris [6] = experiment: Percent change in myocardial contractility (LV dp/dt) before beta-blockade in anesthetized dogs at 0.11 mg/kg; assay type: functional, Canis lupus familiaris, Myocardium; in short: as §2
Canis familiaris [7] = experiment: as §3; assay type: functional, Canis lupus familiaris; in short: as §2; remark: listed apart in the source
Canis familiaris [8] = experiment: Positive inotropic effects in anesthetized dogs; assay type: functional; details: Canis lupus familiaris; in short: as §2
Canis familiaris [9] = experiment: (§7) Percent change in myocardial contractility (LV dp/dt) before beta-blockade in anesthetized dogs at 0.01 mg/kg; assay type: functional, Canis lupus familiaris, Myocardium; in short: as §2
Phosphodiesterase 3 = Phosphodiesterase 3 (Homo sapiens, UniProt Q14432+Q13370); experiment: Inhibition of cardiac PDE 3 (phosphodiesterase III); assay type: protein assay, Canis lupus familiaris
Canis familiaris [10] = experiment: (§8) Percent change in total peripheral resistance (TPR) before beta-blockade in anesthetized dogs at 0.01 mg/kg; assay type: functional, Canis lupus familiaris; in short: as §2
Canis familiaris [11] = experiment: (§9) Percent change in total peripheral resistance (TPR) before beta-blockade in anesthetized dogs at 0.03 mg/kg; assay type: functional, Canis lupus familiaris; in short: as §2
Canis familiaris [12] = experiment: (§10) Percent change in forelimb vascular resistance (FVR) after beta-blockade in anesthetized dogs 0.11 mg/kg; assay type: functional, Canis lupus familiaris; in short: as §5
Canis familiaris [13] = experiment: as §9; assay type: functional, Canis lupus familiaris; in short: as §2; remark: listed apart in the source
Canis familiaris [14] = experiment: (§11) Percent change in mean arterial blood pressure (MABP) before beta-blockade in anesthetized dogs at 0.11 mg/kg; assay type: functional, Canis lupus familiaris; in short: as §2
Canis familiaris [15] = experiment: (§12) Percent change in forelimb vascular resistance (FVR) after beta-blockade in anesthetized dogs 0.03 mg/kg; assay type: functional, Canis lupus familiaris; in short: as §5
Canis familiaris [16] = experiment: as §4; assay type: functional, Canis lupus familiaris; in short: as §2; remark: listed apart in the source
Canis familiaris [17] = experiment: (§13) Percent change in heart rate (HR) before beta-blockade in anesthetized dogs at 0.03 mg/kg; assay type: functional, Canis lupus familiaris; in short: as §2
Canis familiaris [18] = experiment: as §10; assay type: functional, Canis lupus familiaris; in short: as §5; remark: listed apart in the source
Canis familiaris [19] = experiment: as §1; assay type: functional, Canis lupus familiaris; in short: as §2; remark: listed apart in the source
Canis familiaris [20] = experiment: Percent change in total peripheral resistance (TPR) before beta-blockade in anesthetized dogs at 0.11 mg/kg; assay type: functional, Canis lupus familiaris; in short: as §2
Canis familiaris [21] = experiment: Percent change in forelimb vascular resistance (FVR)in anesthetized dogs after beta-blockade at 0.01 mg/kg; assay type: functional, Canis lupus familiaris; in short: as §5
Canis familiaris [22] = experiment: as §6; assay type: functional, Canis lupus familiaris; in short: as §2; remark: listed apart in the source
Canis familiaris [23] = experiment: Percent change in total peripheral resistance (TPR) before beta-blockade in anaesthetized dogs at 0.11 mg/kg; assay type: functional, Canis lupus familiaris; in short: as §2
Canis familiaris [24] = experiment: as §7; assay type: functional, Canis lupus familiaris, Myocardium; in short: as §2; remark: listed apart in the source
Canis familiaris [25] = experiment: as §11; assay type: functional, Canis lupus familiaris; in short: as §2; remark: listed apart in the source
Canis familiaris [26] = experiment: as §12; assay type: functional, Canis lupus familiaris; in short: as §5; remark: listed apart in the source
Canis familiaris [27] = experiment: as §13; assay type: functional, Canis lupus familiaris; in short: as §2; remark: listed apart in the source
Canis familiaris [28] = experiment: as §8; assay type: functional, Canis lupus familiaris; in short: as §2; remark: listed apart in the source
Canis familiaris [29] = experiment: Cardiovascular effects in anesthetized dogs; assay type: functional; details: Canis lupus familiaris; in short: as §2
Canis familiaris [30] = experiment: Effective dose in anesthetized dogs; assay type: functional; details: Canis lupus familiaris; in short: as §2
Canis familiaris [31] = experiment: Percent change in myocardial contractility (LV dp/dt) before beta-blockade in anesthetized dogs at 0.03 mg/kg; assay type: functional, Canis lupus familiaris, Myocardium; in short: as §2

SMILES: O=C1CC2Cc3cc(-n4ccnc4)ccc3C2=NN1 (stereo not drawn)
- Change in heart rate (Canis familiaris [1]): 5%
- Change in heart rate (Canis familiaris [2]): 3%
- Change in MABP (Canis familiaris [3]): -3%
- Change in FVR (Canis familiaris [4]): -7.5%
- Change in MABP (Canis familiaris [5]): -2%
- Change in LV dp/dt (Canis familiaris [6]): 106% and 57%
- Change in heart rate (Canis familiaris [7]): 0%
- ED50 (Canis familiaris [8]): 0.023 mg/kg
- Change in LV dp/dt (Canis familiaris [9]): 11%
- IC50 (Phosphodiesterase 3): 1.8 µM
- Change in TPR (Canis familiaris [10]): -12%
- Change in TPR (Canis familiaris [11]): -22.5%
- Change in FVR (Canis familiaris [12]): -31%
- Change in TPR (Canis familiaris [13]): -23%
- Change in MABP (Canis familiaris [14]): -18%
- Change in FVR (Canis familiaris [15]): -22.5%
- Change in MABP (Canis familiaris [16]): -7%
- Change in heart rate (Canis familiaris [17]): 2%
- Change in FVR (Canis familiaris [18]): -34.5%
- Change in heart rate (Canis familiaris [19]): 12%
- Change in TPR (Canis familiaris [20]): -39%
- Change in FVR (Canis familiaris [21]): -1.5%
- Change in MABP (Canis familiaris [22]): 0%
- Change in TPR (Canis familiaris [23]): -33.5%
- Change in LV dp/dt (Canis familiaris [24]): 18%
- Change in MABP (Canis familiaris [25]): -18%
- Change in FVR (Canis familiaris [26]): -1.5%
- Change in heart rate (Canis familiaris [27]): 4%
- Change in TPR (Canis familiaris [28]): -8.5%

SMILES: CCC(=O)Nc1ccc2c(c1)CC1CC(=O)NN=C21 (stereo not drawn)
- ED50 (Canis familiaris [29]): 0.0104 mg/kg

SMILES: Oc1cc2c(nn1)-c1ccc(-n3ccnc3)cc1C2
- IC50 (Phosphodiesterase 3): 1.6 µM

SMILES: CN1N=C2c3ccc(-n4ccnc4)cc3CC2CC1=O (stereo not drawn)
- ED50 (Canis familiaris [30]): 1 mg/kg

SMILES: CC1CC(O)=NN=C1c1ccc(-n2ccnc2)cc1 (stereo not drawn) [CI-930]
- Change in MABP (Canis familiaris [3]): -5%
- ED50 (Canis familiaris [8]): 0.013 mg/kg
- Change in MABP (Canis familiaris [16]): -7.5%
- Change in heart rate (Canis familiaris [17]): 7%
- Change in LV dp/dt (Canis familiaris [31]): 76% and 47%
- Change in heart rate (Canis familiaris [27]): 11%
